Assay results taken from ChEMBL document CHEMBL1764953, “Discovery of orally active carboxylic acid derivatives of 2-phenyl-5-trifluoromethyloxazole-4-carboxamide as potent diacylglycerol acyltransferase-1 inhibitors for the potential treatment of obesity and diabetes” (J Med Chem, 2011).

Experiments:
[1] = Extrapolated AUC in Hanover Wistar rat at 10 mg/kg, po; type: ADME, organism-based; parameters: dose 10 mg/kg, route oral; details: in vivo
Method in brief: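 Hanover Wistar rats (n = 3) with jugular/femoral cannulae, oral gavage of a 2 mg/mL suspension in 2% Klucel LF with 0.1% Tween 80; femoral-vein sampling, EDTA plasma, acetonitrile precipitation, LC-MS/MS (5.0–5000 ng/mL), noncompartmental analysis; F relative to 5 mg/kg iv; mean of n = 3.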

[2] = Half life in Beagle dog at 5 mg/kg, iv; type: ADME, organism-based, Canis lupus familiaris; parameters: dose 5 mg/kg, route intravenous; details: in vivo
Method in brief: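 Plasma levels by protein precipitation with acetonitrile and LC-MS/MS (linear range 5.0–5000 ng/mL); noncompartmental analysis; mean of n = 3.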

O=C(Nc1ccc(C2CCN(C(=O)[C@H]3CC[C@H](C(=O)O)CC3)CC2)cc1)c1nc(-c2ccccc2)oc1C(F)(F)F
AUC [1]: 567 µM·h | half-life [2]: 5.3 h
